Source: ChEMBL document CHEMBL1149632, “New cytotoxic diterpenylnaphthohydroquinone derivatives obtained from a natural diterpenoid” (2007)

Legend:
Format in all cases: functional
A549 = experiment: Antineoplastic cytotoxicity against human A549 cells after 72 hrs by SRB method; settings: A549, 72 h
Method in brief: (§1)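 Cells seeded at 5 × 10^3 per well in RPMI and left to attach for 18 h in drug-free medium. Compounds were then added in DMSO/H2O (3:7) and exposed for 72 h. Cells were fixed with cold 50% TCA for 60 min at 4 °C and stained with 0.4% SRB in 1% acetic acid for 10 min at rt. Bound dye was solubilised in Tris and read at 490 nm. GI50 from 100×[(T−T0)/(C−T0)]=50.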

[1] = Antineoplastic cytotoxicity against human MEL28 cells after 72 hrs by SRB method; settings: SK-MEL-28, 72 h; method in brief: as §1
HT-29 = experiment: Antineoplastic cytotoxicity against human HT29 cells after 72 hrs by SRB method; settings: HT-29, 72 h; method in brief: as §1

Row | SMILES | GI50 (A549) [µM] | GI50 [1] [µM] | GI50 (HT-29) [µM]
1 | C=C1[C@H](O)C[C@@H]2[C@](C)(CCC[C@]2(C)C(=O)OC)[C@H]1CCc1ccc2c(OCc3ccccc3)ccc(OCc3ccccc3)c2c1 | > 4.9 | > 4.9 | > 4.9
2 | C=C1CC[C@@H]2[C@](C)(CCC[C@]2(C)C(=O)O)[C@H]1CCc1ccc2c(OC(C)=O)ccc(OC(C)=O)c2c1 | 0.24 | 0.24 | 0.24
3 | C=C1C(=O)C[C@@H]2[C@](C)(CCC[C@]2(C)C(=O)OC)[C@H]1CCc1ccc2c(OCc3ccccc3)ccc(OCc3ccccc3)c2c1 | 14.8 | – | 8.1
4 | C=C1CC[C@@H]2[C@](C)(CCC[C@]2(C)C(=O)OC)[C@]1(O)CCc1ccc2c(OCc3ccccc3)ccc(OCc3ccccc3)c2c1 | 12.4 | 9 | 12.4
5 | COC(=O)[C@@]1(C)CCC[C@]2(C)C(CCc3ccc4c(OC(C)=O)ccc(OC(C)=O)c4c3)=C(C)C(=O)C[C@@H]12 | 0.19 | – | 0.19
6 | C=C1[C@H](O)C[C@@H]2[C@](C)(CCC[C@]2(C)C(=O)OC)[C@H]1CCc1ccc2c(OC)ccc(OC)c2c1 | > 6.4 | > 6.4 | > 6.4
7 | COC(=O)[C@@]1(C)CCC[C@]2(C)C(CCc3ccc4c(OC)ccc(OC)c4c3)=C(C)CC[C@@H]12 | > 6.7 | > 6.7 | > 6.7
8 | COC(=O)[C@@]1(C)CCC[C@]2(C)C(CCc3ccc4c(OC(C)=O)ccc(OC(C)=O)c4c3)=C(C)CC[C@@H]12 | 0.24 | – | 0.24
9 | C=C1CC[C@@H]2[C@](C)(CCC[C@]2(C)C(=O)OC)[C@H]1/C=C/c1ccc2c(OC)ccc(OC)c2c1 | > 22.3 | – | > 22.3
10 | C=C1CC[C@@H]2[C@](C)(CCC[C@]2(C)C(=O)OC)[C@H]1CCC1=CCc2c(OC(C)=O)ccc(OC(C)=O)c2C1 | 0.51 | 0.68 | 1.38
11 | C=C1CC[C@@H]2[C@](C)(CCC[C@]2(C)C(=O)O)[C@H]1CCC1=CCc2c(OC(C)=O)ccc(OC(C)=O)c2C1 | 2.5 | 5 | 10.1
12 | C=C1CC[C@@H]2[C@](C)(CCC[C@]2(C)C(=O)OC)[C@H]1CCc1ccc2c(OC)ccc(OC)c2c1 | > 6.7 | > 6.7 | > 6.7
13 | COC(=O)[C@@]1(C)CCC[C@]2(C)C(CCc3ccc4c(OC(C)=O)ccc(OC(C)=O)c4c3)=C(C)[C@@H](O)C[C@@H]12 | 4.8 | – | 4.8
14 | C=C1CC[C@H]2[C@@](C)(CCC[C@@]2(C)C(=O)OC)[C@@H]1CCc1ccc2c(c1)C(=O)c1cc(CC[C@H]3C(=C)CC[C@@H]4[C@]3(C)CCC[C@]4(C)C(=O)OC)ccc1C2=O | > 4.1 | > 4.1 | > 4.1
15 | C=C1CC[C@@H]2[C@](C)(CCC[C@]2(C)C(=O)OC)[C@H]1CCc1ccc2c(OC(C)=O)ccc(OC(C)=O)c2c1 | 0.12 | 0.12 | 0.5
16 | COC(=O)[C@@]1(C)CCC[C@]2(C)C(CCc3ccc4c(OCc5ccccc5)ccc(OCc5ccccc5)c4c3)=C(C)CC[C@@H]12 | 15.2 | – | > 16.6
17 | C=C1C(=O)C[C@@H]2[C@](C)(CCC[C@]2(C)C(=O)OC)[C@H]1CCc1ccc2c(OC)ccc(OC)c2c1 | 3.7 | – | 3.2
18 | C=C1CC[C@@H]2[C@](C)(CCC[C@]2(C)C(=O)OC)[C@]1(O)CCc1ccc2c(OC)ccc(OC)c2c1 | > 21.5 | – | > 21.5
19 | C=C1[C@H](O)C[C@@H]2[C@](C)(CCC[C@]2(C)C(=O)OC)[C@H]1CCc1ccc2c(OC(C)=O)ccc(OC(C)=O)c2c1 | 1.6 | – | 1
20 | C=C1C(=O)C[C@@H]2[C@](C)(CCC[C@]2(C)C(=O)OC)[C@H]1CCc1ccc2c(OC(C)=O)ccc(OC(C)=O)c2c1 | 2.3 | – | 4.4
21 | C=C1CC[C@@H]2[C@](C)(CCC[C@]2(C)C(=O)O)[C@H]1CCc1ccc2c(c1)C(=O)C=CC2=O | > 7.4 | 5.7 | 5.7
22 | C=C1CC[C@@H]2[C@](C)(CCC[C@]2(C)C(=O)OC)[C@H]1CCc1ccc2c(OCc3ccccc3)ccc(OCc3ccccc3)c2c1 | > 5 | > 5 | > 5
23 | C=C1CC[C@@H]2[C@](C)(CCC[C@]2(C)C(=O)OCc2ccccc2)[C@H]1CCc1ccc2c(OCc3ccccc3)ccc(OCc3ccccc3)c2c1 | 6.5 | – | 4.4
24 | C=C1CC[C@@H]2[C@](C)(CCC[C@]2(C)C(=O)OC)[C@H]1CCc1ccc2c(c1)C(=O)C=CC2=O | 0.2 | 0.2 | 0.2
25 | COC(=O)[C@@]1(C)CCC[C@]2(C)C(CCc3ccc4c(OC)ccc(OC)c4c3)=C(OOC(C)(C)C)CC[C@@H]12 | > 18.6 | > 18.6 | > 18.6
